Experimental data from ChEMBL document CHEMBL4190361, “Discovery of New Selenoureido Analogues of 4-(4-Fluorophenylureido)benzenesulfonamide as Carbonic Anhydrase Inhibitors” (ACS Med Chem Lett, 2017).
Activity calls are given as the source filed them. The rule behind the calls is not given here.

What was measured:
HT-29 [1] = assay: Cytotoxicity against human HT-29 cells assessed as reduction in cell viability at 30 to 300 uM after 48 hrs under hypoxic condition by MTT assay; type: functional, cell-based
Summary of the method: (§1)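 Cells plated at 1 × 10^4/well and exposed to test agents at 30, 100 and 300 μM for 48 h, in normoxia (20% O2) or hypoxia (0.1% O2). Viability is expressed relative to untreated control set at 100%, as mean ± SEM of three experiments.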

PC-3 [2] = assay: Cytotoxicity against human PC3 cells assessed as reduction in cell viability at 300 uM after 48 hrs under normoxic condition by MTT assay; type: functional, cell-based
Summary of the method: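 PC3 human prostate cancer cells seeded at 1 × 10^4/well and exposed for 48 h under normoxia (20% O2). The same run also used hypoxia (0.1% O2). Compounds tested at 30, 100 and 300 μM. Viability is expressed relative to untreated control set at 100%. Mean ± SEM of three experiments.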

HT-29 [3] = assay: Cytotoxicity against human HT-29 cells assessed as reduction in cell viability at 30 to 300 uM after 48 hrs under normoxic condition by MTT assay; type: functional, cell-based; summary of the method: as §1
[4] = Gpx-like activity of the compound assessed as H2O2 reduction by measuring DTT oxidation measured within 35 mins by 1H-NMR analysis; type: functional
Summary of the method: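 Oxidation of reduced DTT followed by 1H NMR, with DTTred and DTTox populations taken from signal integration. Catalyst loading 10%. Control run without catalyst, with (PhSe)2 as a standard comparator. T50 is the time to halve the initial DTTred. Mean ± SD of three separate experiments.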

MDA-MB-231 [5] = assay: Cytotoxicity against human MDA-MB-231 cells assessed as reduction in cell viability at 30 uM after 48 hrs under normoxic condition by MTT assay; type: functional, cell-based; summary of the method: as §1
[6] = Gpx-like activity of the compound assessed as GSH-mediated H2O2 reduction by measuring NADPH consumption measured within 100 secs by UV spectroscopic analysis; type: functional
Summary of the method: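 NADPH-coupled GPx assay with GSH as substrate and H2O2 as oxidant, with glutathione reductase. Initial conditions: NADPH 0.6 mM, GSH 2.0 mM, H2O2 5 mM, GR 8 units/mL, catalyst 0.2 mM, pH 7.4 phosphate buffer, room temperature. Read-out is the absorbance decrease at 340 nm from NADPH consumption. Mean ± SD of three experiments.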

Carbonic anhydrase 9 = Carbonic anhydrase 9 (Homo sapiens, UniProt Q16790)
MDA-MB-231 [7] = assay: Cytotoxicity against human MDA-MB-231 cells assessed as reduction in cell viability at 300 uM after 48 hrs under normoxic condition by MTT assay; type: functional, cell-based; summary of the method: as §1
PC-3 [8] = assay: Cytotoxicity against human PC3 cells assessed as reduction in cell viability at 30 to 300 uM after 48 hrs under normoxic condition by MTT assay; type: functional, cell-based; summary of the method: as §1
PC-3 [9] = assay: Cytotoxicity against human PC3 cells assessed as reduction in cell viability at 30 to 300 uM after 48 hrs under hypoxic condition by MTT assay; type: functional, cell-based; summary of the method: as §1
MDA-MB-231 [10] = assay: Cytotoxicity against human MDA-MB-231 cells assessed as reduction in cell viability at 30 to 100 uM after 48 hrs under hypoxic condition by MTT assay; type: functional, cell-based; summary of the method: as §1
MDA-MB-231 [11] = assay: Cytotoxicity against human MDA-MB-231 cells assessed as reduction in cell viability at 30 to 100 uM after 48 hrs under normoxic condition by MTT assay; type: functional, cell-based; summary of the method: as §1
MDA-MB-231 [12] = assay: Cytotoxicity against human MDA-MB-231 cells assessed as reduction in cell viability at 300 uM after 48 hrs under hypoxic condition by MTT assay; type: functional, cell-based; summary of the method: as §1

NS(=O)(=O)c1ccc(NC(=O)Nc2ccc(F)cc2)cc1
Activity (HT-29 [1]): Active | Activity (PC-3 [2]): Active | Activity (HT-29 [3]): Active | Activity [4]: inactive | Activity (MDA-MB-231 [5]): Active | Activity [6]: inactive

NS(=O)(=O)c1ccc(CCNC(=[Se])Nc2ccc(I)cc2)cc1
Activity (HT-29 [1]): inactive | Ki (Carbonic anhydrase 9): 54.9 nM | Activity (MDA-MB-231 [7]): inactive | Activity (PC-3 [8]): inactive | Activity (PC-3 [9]): inactive | Activity (MDA-MB-231 [10]): inactive | Activity (HT-29 [3]): inactive | Activity (MDA-MB-231 [11]): inactive | Activity (MDA-MB-231 [12]): inactive

NS(=O)(=O)c1ccc(CCNC(=[Se])Nc2ccccc2F)cc1
Activity (HT-29 [1]): inactive | Ki (Carbonic anhydrase 9): 8.7 nM | Activity (MDA-MB-231 [7]): Active | Activity (PC-3 [8]): Active | Activity (PC-3 [9]): Active | Activity (MDA-MB-231 [10]): inactive | Activity (HT-29 [3]): inactive | Activity (MDA-MB-231 [11]): inactive | Activity (MDA-MB-231 [12]): Active

NS(=O)(=O)c1ccc(CCNC(=[Se])Nc2cccc(C(F)(F)F)c2)cc1
Ki (Carbonic anhydrase 9): 5.8 nM

NS(=O)(=O)c1ccc(CCNC(=[Se])Nc2ccccc2Cl)cc1
Ki (Carbonic anhydrase 9): 4.8 nM

NS(=O)(=O)c1cccc(NC(=[Se])Nc2ccccc2)c1
Ki (Carbonic anhydrase 9): 330 nM

NS(=O)(=O)c1ccc(NC(=[Se])Nc2ccccc2)cc1
Ki (Carbonic anhydrase 9): 78.9 nM

NS(=O)(=O)c1ccc(NC(=[Se])Nc2ccc(F)cc2)cc1
Activity (HT-29 [1]): inactive | Ki (Carbonic anhydrase 9): 63 nM | Activity (PC-3 [8]): Active | Activity (PC-3 [9]): Active | Activity (HT-29 [3]): inactive | Activity [4]: Active | Activity (MDA-MB-231 [5]): Active | Activity [6]: Active

COc1ccccc1NC(=[Se])NCCc1ccc(S(N)(=O)=O)cc1
Ki (Carbonic anhydrase 9): 3.1 nM

NS(=O)(=O)c1ccc(CCNC(=[Se])Nc2ccc(Br)cc2)cc1
Ki (Carbonic anhydrase 9): 4.8 nM

NS(=O)(=O)c1ccc(NC(=[Se])Nc2ccccc2F)cc1
Ki (Carbonic anhydrase 9): 5.8 nM

NS(=O)(=O)c1ccc(CCNC(=[Se])Nc2ccc3ccccc3c2)cc1
Ki (Carbonic anhydrase 9): 93.1 nM

NS(=O)(=O)c1ccc(NC(=S)Nc2ccc(F)cc2)cc1
Ki (Carbonic anhydrase 9): 32.1 nM | Activity [4]: inactive | Activity [6]: inactive

NS(=O)(=O)c1ccc(NC(=[Se])Nc2cccc(C(F)(F)F)c2)cc1
Ki (Carbonic anhydrase 9): 15.9 nM

NS(=O)(=O)c1cccc(NC(=[Se])Nc2ccc(F)cc2)c1
Ki (Carbonic anhydrase 9): 97.8 nM

NS(=O)(=O)c1ccc(CCNC(=[Se])Nc2ccccc2)cc1
Ki (Carbonic anhydrase 9): 5.3 nM

NS(=O)(=O)c1ccc(NC(=[Se])Nc2ccccc2Cl)cc1
Ki (Carbonic anhydrase 9): 3.9 nM
